Measured values as given in the EternaBench riboswitch data.

System: MS2 coat protein
Assay: apparent Kd, MS2 coat protein; higher = weaker binding; RNA-MaP array
How it was run: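 Incubations were done at room temperature with fluorescently labeled MS2 coat protein at 1.5 nM to 3 μM and designed RNAs transcribed on an Illumina sequencing chip from sequenced DNA templates, with or without input ligand. Apparent Kd is the median of binding curves fitted for each cluster. Designs with fewer than 10 measured clusters were excluded.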

[1] = designed as: OFF switch for flavin mononucleotide, no ligand
[2] = ligand present: flavin mononucleotide, designed as: OFF switch for flavin mononucleotide
[3] = designed as: ON switch for flavin mononucleotide, no ligand
[4] = ligand present: flavin mononucleotide, designed as: ON switch for flavin mononucleotide
[5] = designed as: OFF switch for theophylline, no ligand
[6] = ligand present: theophylline, designed as: OFF switch for theophylline

## AGUUGAGGAGGAUAUACAUGAGGAUCACCCAUGUGACUGUGUCUGUUGCGCUGGAUCGGUAGAAGGCCUUAGUA
[1]
  apparent Kd: 12.2 nM
[2]
  apparent Kd: 16.4 nM

## AGUUUUAUCGUGUAGGAUAUGGGAUAAUCAACAUGAGGAUCACCCAUGUCAUGAGUGACAAGCGACCAGAAGGACACCAAUACAAC
[3]
  apparent Kd: 400 nM
[4]
  apparent Kd: 55.8 nM

## AUAGAGGAAGGAUAUACAUGAGGAUCACCCAUGUAACGAAGUAGUUGGAUGCCAUGAAGUAGAAGGUCCAGAUG
[1]
  apparent Kd: 14.5 nM
[2]
  apparent Kd: 13.6 nM

## AUAGAUAAGCAGAAGGGCUUGAGAUCCGUAACUAUUGACAUGAGGAUCACCCAUGUUCGUCCCUAGCAGGAUAUGCAAAGAAGC
[3]
  apparent Kd: 61.2 nM
[4]
  apparent Kd: 22.5 nM

## AUAGGGCGACAGAAGGGCAGUGCACGCAUUGCUGCAGGAUAUGUGGUCCACAUGAGGAUCACCCAUGUAGUAAUAUCUUGUAGU
[3]
  apparent Kd: 104 nM
[4]
  apparent Kd: 71.2 nM

## AUCGAUAAGAAGAAGGCAUUGGCGAUGACGUUAUGAGGAUAUUCAACUACAGCUUGACCACUACAUGAGGAUCACCCAUGUGAA
[3]
  apparent Kd: 19.6 nM
[4]
  apparent Kd: 12.1 nM

## AUCUGGUUACAAGGAUAUCCAAUGUAAACAAUAGGAGAAGGAGUGAAAAGACCUAGGAAAACAUGAGGAUCACCCAUGUAAUUA
[3]
  apparent Kd: 111 nM
[4]
  apparent Kd: 39.1 nM

## AUGUCGGCAGGAUAUACUGGAACUUGACCCGUGAACACGAUACAUGAGGAUCACCCAUGUAGAAGGGCCUAAAA
[1]
  apparent Kd: 11.5 nM
[2]
  apparent Kd: 43.4 nM

## AUUACCCAAGGAUAUUGCAAUUGAGACAUGAGGAUCACCCAUGUACUUCCGGGUGUCAAUCAAGAAGGUGGAUGUU
[1]
  apparent Kd: 23.1 nM
[2]
  apparent Kd: 20.9 nM

## AUUCGGUCAGGAUAUAGCGCACGCCGACGAACAUGUGGCGGCUAGAAGGGACAUGAGGAUCACCCAUGUCGGGC
[1]
  apparent Kd: 8.41 nM
[2]
  apparent Kd: 10.7 nM

## AUUUAGCAUAUACAUGAGGAUCACCCAUGUCUGAUACAUAGUAGAAGGCCCGUUAAGACAUACAGGGAGGAUAUACGUACAUGU
[3]
  apparent Kd: 49 nM
[4]
  apparent Kd: 9.85 nM

## AUUUUGGGAGGAUAUACAUGAGGAUCACCCAUGUUUUAGAACGUAAGAGAAUCCGGAGGUAGAAGGCCCUUCUG
[1]
  apparent Kd: 180 nM
[2]
  apparent Kd: 212 nM

## CAAAGGAACCAGAAGGCCAUAGGUAAAAUAGUUGGAGGAUAUGGGCACAUGAGGAUCACCCAUGUUCACUGUAAUCAGGAAUAG
[3]
  apparent Kd: 102 nM
[4]
  apparent Kd: 35.3 nM

## CAAAUGAGAGGAUAUACAAUUAGAUUUCAAAGUCACAUCAGACAUGAGGAUCACCCAUGUAGAAGGCUCGGAUA
[1]
  apparent Kd: 23.7 nM
[2]
  apparent Kd: 193 nM

## CAAUGGACGGUAGGAUAUGUACUAGAGAAGCAGACAGAAGGACCUAGUCCGACAUGAGGAUCACCCAUGUGAAACCCGGUCCAG
[1]
  apparent Kd: 6.83 nM
[2]
  apparent Kd: 6.44 nM

## CACAAACCAGAGAAGGCCCUAAGAGUAUAGAGAAUACGAAACAUGAGGAUCACCCAUGUCAUAUGGGAGGAUAUCAACAAGAUU
[3]
  apparent Kd: 135 nM
[4]
  apparent Kd: 11.3 nM

## CACAAGUCGUAGGAUAUCACCACAAAUAGCUGCUGAGAAGGACGGACAUGAGGAUCACCCAUGUGUUCCGCAAU
[1]
  apparent Kd: 14.8 nM
[2]
  apparent Kd: 23.8 nM

## CACUACAUGAGGAUCACCCAUGUAUACUGACGAGGACCGGUACGGCCGCCACUCGAACCGAAACCGACUUCAUUCUGUGUACCAU
Designed as: ON switch for tryptophan, no ligand
  apparent Kd: 15.4 nM
Ligand present: tryptophan, designed as: ON switch for tryptophan
  apparent Kd: 16.2 nM

## CAGGGACAUGAGGAUCACCCAUGUAAGGAUAUGCCCAAAAGAGCGACUACUAAAGGAGGCAGAAGGUACGAACG
[1]
  apparent Kd: 28.6 nM
[2]
  apparent Kd: 31.6 nM

## CCACGGAGUUUAGGAUAUGUCGGCUUGGAGUUUACAGAAGGAAAUUGCGCAGCCACAUGAGGAUCACCCAUGUUCGGAAAUACG
[3]
  apparent Kd: 31 nM
[4]
  apparent Kd: 21.4 nM

## CCAGCUCUAUAGGAUAUUCUUGAUGAAGACACGGAAGAAGGAUAGACAUGAGGAUCACCCAUGUCCUUACAUGU
[1]
  apparent Kd: 19.4 nM
[2]
  apparent Kd: 17.3 nM

## CCAGGACAUGAGGAUCACCCAUGUACGGUCAGCGAAGGAUAUAUUGCGUGGCGAGUGCUGAUAGAAGGUCGUAAAC
[3]
  apparent Kd: 15 nM
[4]
  apparent Kd: 10.9 nM

## CCAGUUGACUAGAAGGCAAUACGGAUAAAGUAACUGACCACAUGAGGAUCACCCAUGUAUCCCAUUGAGGAUAUAGCAUUAAGU
[1]
  apparent Kd: 44.2 nM
[2]
  apparent Kd: 25.8 nM

## CCCACGUACGAGAAGGCACCGGUUUGAUCCACGUAAGUCCUUUACAUGAGGAUCACCCAUGUAGGUGAGGAUAUCGUCAUGACU
[1]
  apparent Kd: 160 nM
[2]
  apparent Kd: 264 nM

## CCCAGAUGCUAGAAGGCCUACAUGAGGAUCACCCAUGUAUCCGCUAUCCACACACGCAGGCGGCAGGAGGAUAUAGACGAAGGA
[3]
  apparent Kd: 8.84 nM
[4]
  apparent Kd: 6.63 nM

## CCGGAAUUGCAGGAUAUACGCAAACCACAUGCUGUAGAAGGGCAAACAUGAGGAUCACCCAUGUGGUCGAGCAG
[1]
  apparent Kd: 13.4 nM
[2]
  apparent Kd: 17.9 nM

## CCGGAGACCGUGUCAGCGGAAGCAAGAACACGAGGACCGGUACGGCCGCCACUCGAAAGAAGACAUGAGGAUCACCCAUGUCCAU
Designed as: OFF switch for tryptophan, no ligand
  apparent Kd: 12 nM
Ligand present: tryptophan, designed as: OFF switch for tryptophan
  apparent Kd: 13.9 nM

## CCUAUCAAACGAGGAUAUGUGCGGACAAGAAACACAGAAGGCGAACCACAUGAGGAUCACCCAUGUACGAAGACAAAGCAAGAA
[3]
  apparent Kd: 22.7 nM
[4]
  apparent Kd: 14.5 nM

## CGACACCAGGCAAUCCAUCACCCGGCUGAUACCAGCUCUUUUGGAAGCCCUUGGCAGCAGAGAACAUGAGGAUCACCCAUGUCAG
[5]
  apparent Kd: 14.6 nM
[6]
  apparent Kd: 21.2 nM

## CGAUACAAAUAAAGCGUUCGUCCGCCAGAUACCAGAUUCAUUUCCAUCCCUUGGCAGCUGUCGACAUGAGGAUCACCCAUGUUUG
[5]
  apparent Kd: 18.3 nM
[6]
  apparent Kd: 20.9 nM

## CGCGCUGAAGGAUAUGCAUUGGACUACAUGAGGAUCACCCAUGUCCCGUCUUGUGGACCCGCAGAAGGUCACUACC
[1]
  apparent Kd: 9.25 nM
[2]
  apparent Kd: 12 nM

## CGGAAACAAGUAGGAUAUCACUUGAAUGUACAUGAGGAUCACCCAUGUUCCUUACGGCCGCGUUUUGAGAAGGACUAUUCAAAA
[1]
  apparent Kd: 17.6 nM
[2]
  apparent Kd: 15 nM

## CGGAUUUGGUAGAAGGUUUCGUCACAUAUCGCAAAAGGAUAUACUAAACAUGAGGAUCACCCAUGUGUCGUGGGAGUUAAUUCA
[1]
  apparent Kd: 72.3 nM
[2]
  apparent Kd: 70.5 nM

## CGGUCACAUGAGGAUCACCCAUGUAAGGAUAUAGAUGUCUGUGUCAACCGACGGGCUUCUAGAAGGUACGGAUG
[1]
  apparent Kd: 18.6 nM
[2]
  apparent Kd: 18.1 nM

## CGUAAUAACUCACAGGAUAUGCGAGAGGAGACAUGAGGAUCACCCAUGUGACCAUGAAUAUUCCUGCAGAAGGGUGAUAAAUCAUU
[3]
  apparent Kd: 13 nM
[4]
  apparent Kd: 18 nM

## CGUAAUGCACUAGGAUAUGUUGUAUAUACAACGACAGAAGGAGUUCCACAUGAGGAUCACCCAUGUCCAAACCAAUACUCAUCG
[3]
  apparent Kd: 78.2 nM
[4]
  apparent Kd: 64 nM

## CUCAAUUAAGAGAAGGUUACUUGUGUUACGUGUAAAGGAUAUCUAAGCGCUAGGCACAUGAGGAUCACCCAUGUUCCUGCCUUU
[3]
  apparent Kd: 7.64 nM
[4]
  apparent Kd: 6.03 nM

## CUCGAGUUUACAGGAUAUUAGGAAAUCGGAUAUUAAGAAGGGUAAAUGUACAUGAGGAUCACCCAUGUUCUCUGCUGCGUCAUA
[1]
  apparent Kd: 15.4 nM
[2]
  apparent Kd: 14.5 nM

## CUCUAACAAGGAUAUACAUGUCCCAGGAUCCUAUAGGCUUUACAUGAGGAUCACCCAUGUAGAAGGUGUAUUAC
[1]
  apparent Kd: 18.7 nM
[2]
  apparent Kd: 16.4 nM

## CUGAAGUCUGACCCUCGAAACAUGAGGAUCACCCAUGUAGUCAGAAGGCGAUUGUGAGCAGGAAUCGAGGAUAUGAACUAGUUU
[1]
  apparent Kd: 7.72 nM
[2]
  apparent Kd: 10 nM

## CUUCAGGCGGAGGAUAUCUUACAGUUAUCGUACAGAGAAGGCCGCACAUGAGGAUCACCCAUGUCAGGCGACUU
[1]
  apparent Kd: 29.8 nM
[2]
  apparent Kd: 162 nM

## CUUCCCACGUAGAAGGUGCACCAGUUAACCAAUAACAGGUUGACAUGAGGAUCACCCAUGUUUCGCAAGGAUAUACUGUUCACG
[3]
  apparent Kd: 48.5 nM
[4]
  apparent Kd: 34.8 nM

## CUUGGAAGACAGAAGGGCAUCCACCCGGGACCAGCAGGAUAUGUCAACGGUAGCCGAAAACAUGAGGAUCACCCAUGUCAGAAG
[3]
  apparent Kd: 75.8 nM
[4]
  apparent Kd: 30.1 nM

## GAAAUAUAGUCAGGAUAUCAGGACAUGAGGAUCACCCAUGUACUGAAUGGGCUGGUGAAAAGAGAUGAGAAGGGACACACUAGA
[1]
  apparent Kd: 6.23 nM
[2]
  apparent Kd: 5.78 nM

## GAACAUCGAGGAUAUACAUGAGGAUCACCCAUGUAUUAGAGGGUGCCCUAGCUCAAAAGUAGAAGGCGACAGGU
[1]
  apparent Kd: 9.8 nM
[2]
  apparent Kd: 12.7 nM

## GAAGAACCCGGAGGAUAUGCAAAGGAACAUGAGGAUCACCCAUGUUUCUUUCGGAAAUCUAGUGAGCAGAAGGCCGAAAGGAAC
[3]
  apparent Kd: 13.1 nM
[4]
  apparent Kd: 7.95 nM

## GAAUUAAAUCAAGGAUAUCUGUGGAAGCGGACCUCUUACAUGAGGAUCACCCAUGUUCGCGAGCAAGAGAAGGUGAUUAGCGAA
[1]
  apparent Kd: 414 nM
[2]
  apparent Kd: 131 nM

## GACAAGACAGGAUAUACAUAUAUGUAGCACGAAGAGUUAAGACAUGAGGAUCACCCAUGUAGAAGGGUCAUAAA
[1]
  apparent Kd: 19.2 nM
[2]
  apparent Kd: 17.7 nM

## GACACCGGUAUGGAGGAUAUGGGAGACAGUACAUGAGGAUCACCCAUGUCGUUAAGAAGAUAUCACCAGAAGGCCACUCGGUCGAG
[3]
  apparent Kd: 13.5 nM
[4]
  apparent Kd: 9.63 nM

## GACAUCAUAGGAGGAUAUGUUUUCUAAAGACUGACAGAAGGCCAGAACAGUAAGAACAAAAGACAUGAGGAUCACCCAUGUGUU
[3]
  apparent Kd: 16.6 nM
[4]
  apparent Kd: 9.36 nM

## GACAUGAGGAUCACCCAUGUGGGAAAGGUGUACUCUUGCGACUAGGAUAUGUUGUGGUCCCAGAGACAGAAGGAGUGGCGACGU
[1]
  apparent Kd: 52.1 nM
[2]
  apparent Kd: 42 nM

## GACUUGCAAGAGAAGGCGGCCACCAAUCAUCGGAGUGUAAACUCUACAUGAGGAUCACCCAUGUCCGAGGAUAUCUUCAUCAGU
[3]
  apparent Kd: 59.9 nM
[4]
  apparent Kd: 69.8 nM

## GAGGCGAAGGAGAAGGCCGCCAGUAAAGGUGACCGUAACAUGAGGAUCACCCAUGUGGAAUAAACGGAGGAUAUCCCUUCUCAG
[1]
  apparent Kd: 19 nM
[2]
  apparent Kd: 21.8 nM

## GAUAGUGAUCCGGGUUACAUGAGGAUCACCCAUGUUACAAAUAGAAGGUCAGAACAAAAUUGAAAGAAGGAUAUAUUUUCAUUG
[1]
  apparent Kd: 44.1 nM
[2]
  apparent Kd: 39.6 nM

## GAUCAACAUGAGGAUCACCCAUGUCAGGAUAUGCAGACAGUCUUUACGUCAGUCGUAAGCAGAAGGGACUACGG
[1]
  apparent Kd: 52.5 nM
[2]
  apparent Kd: 69.6 nM
